The nature of series [1]: Displacement of [125I]IMPY from amyloid beta (1-42) aggregates. In outline: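 Synthetic Aβ(1–42) dissolved at 0.25 mg/mL in 10 mM sodium phosphate, 1 mM EDTA, pH 7.4, aggregated 42 h at 37 °C with gentle constant shaking. Competition against [125I]IMPY (2200 Ci/mmol, >95% radiochemical purity). Filter-bound radioactivity gamma-counted, specific binding under 15% of total. IC50 from displacement curves, Ki by Cheng-Prusoff. Mean ± SEM of 3–6 independent experiments.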

The test system of series [2] is Kidney. As to the kind of experiment: Biodistribution in ddY mouse kidney at 0.5 uCi, iv after 30 mins. In kind it is ADME, organism-based. Particulars: in vivo, 0.5 h. In outline: (§1)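 Normal male-unspecified ddY mice (5-week-old, 22–25 g) given radioiodinated ligand by tail-vein injection, killed at set times post-injection. Organs removed and weighed, radioactivity counted in a gamma counter. Expressed as % injected dose per gram, stomach as % injected dose per organ. Mean (s.d.) of 3–5 animals per time point.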

Series [3] concerns Liver. Put plainly: Biodistribution in ddY mouse liver at 0.5 uCi, iv after 10 mins. In kind it is ADME, organism-based. Particulars: in vivo. Put shortly: as §1
Series [4] relates to Spleen. As to the kind of experiment: Biodistribution in ddY mouse spleen at 0.5 uCi, iv after 2 mins. In kind it is ADME, organism-based. Conditions: in vivo. In outline: as §1
Series [5] deals with Heart. Put plainly: Biodistribution in ddY mouse heart at 0.5 uCi, iv after 60 mins. Particulars: in vivo, 1 h. In kind it is ADME, organism-based. In outline: as §1
For series [6], the system named is Liver. As to the kind of experiment: Biodistribution in ddY mouse liver at 0.5 uCi, iv after 2 mins. In kind it is ADME, organism-based. Conditions: in vivo. Put shortly: as §1
Series [7] concerns Stomach. As to the kind of experiment: Biodistribution in ddY mouse stomach at 0.5 uCi, iv after 2 mins. In kind it is ADME, organism-based. Conditions: in vivo. In outline:
as §1

Series [8] deals with Intestine. Put plainly: Biodistribution in ddY mouse intestine at 0.5 uCi, iv after 60 mins. Conditions: in vivo, 1 h. In kind it is ADME, organism-based. Put shortly: as §1
For series [9], the system named is Brain. Put plainly: Biodistribution in ddY mouse brain at 0.5 uCi, iv after 10 mins. In kind it is ADME, organism-based. Conditions: in vivo. In outline: as §1
Series [10] deals with Spleen. As to the kind of experiment: Biodistribution in ddY mouse spleen at 0.5 uCi, iv after 60 mins. In kind it is ADME, organism-based. Conditions: in vivo, 1 h. In outline:
as §1

The subject of series [11] is Pancreas. Put plainly: Biodistribution in ddY mouse pancreas at 0.5 uCi, iv after 60 mins. In kind it is ADME, organism-based. Particulars: in vivo, 1 h. Put shortly:
as §1

Series [12] has as its system Pancreas. Put plainly: Biodistribution in ddY mouse pancreas at 0.5 uCi, iv after 30 mins. In kind it is ADME, organism-based. Particulars: in vivo, 0.5 h. In outline:
as §1

Series [13] deals with Brain. As to the kind of experiment: Biodistribution in ddY mouse brain at 0.5 uCi, iv after 30 mins. In kind it is ADME, organism-based. Particulars: in vivo, 0.5 h. Put shortly: as §1
In series [14] the test system is Liver. Put plainly: Biodistribution in ddY mouse liver at 0.5 uCi, iv after 60 mins. In kind it is ADME, organism-based. Conditions: in vivo, 1 h. Put shortly:
as §1

Series [15] has as its system Stomach. As to the kind of experiment: Biodistribution in ddY mouse stomach at 0.5 uCi, iv after 10 mins. In kind it is ADME, organism-based. Particulars: in vivo. In outline: as §1
For series [16], the system named is Brain. As to the kind of experiment: Biodistribution in ddY mouse brain at 0.5 uCi, iv after 2 mins. In kind it is ADME, organism-based. Particulars: in vivo. Put shortly:
as §1

Series [17] relates to Intestine. As to the kind of experiment: Biodistribution in ddY mouse intestine at 0.5 uCi, iv after 2 mins. Particulars: in vivo. In kind it is ADME, organism-based. Put shortly:
as §1

Series [18] has as its system Heart. Put plainly: Biodistribution in ddY mouse heart at 0.5 uCi, iv after 30 mins. In kind it is ADME, organism-based. Conditions: in vivo, 0.5 h. Put shortly: as §1
Series [19] deals with Heart. As to the kind of experiment: Biodistribution in ddY mouse heart at 0.5 uCi, iv after 2 mins. Particulars: in vivo. In kind it is ADME, organism-based. Put shortly: as §1
Series [20] deals with Pancreas. Put plainly: Biodistribution in ddY mouse pancreas at 0.5 uCi, iv after 2 mins. In kind it is ADME, organism-based. Particulars: in vivo. Put shortly: as §1
Series [21] concerns Blood. As to the kind of experiment: Biodistribution in ddY mouse blood at 0.5 uCi, iv after 30 mins. Conditions: in vivo, 0.5 h. In kind it is ADME, organism-based. Put shortly:
as §1

Series [22] relates to Brain. Put plainly: Biodistribution in ddY mouse brain at 0.5 uCi, iv after 60 mins. In kind it is ADME, organism-based. Conditions: in vivo, 1 h. Put shortly:
as §1

For series [23], the system named is Kidney. Put plainly: Biodistribution in ddY mouse kidney at 0.5 uCi, iv after 2 mins. Conditions: in vivo. In kind it is ADME, organism-based. In outline:
as §1

The subject of series [24] is Stomach. As to the kind of experiment: Biodistribution in ddY mouse stomach at 0.5 uCi, iv after 30 mins. In kind it is ADME, organism-based. Particulars: in vivo, 0.5 h. Put shortly:
as §1

Series [25] deals with Spleen. Put plainly: Biodistribution in ddY mouse spleen at 0.5 uCi, iv after 10 mins. Conditions: in vivo. In kind it is ADME, organism-based. In outline: as §1
Series [26] deals with Kidney. Put plainly: Biodistribution in ddY mouse kidney at 0.5 uCi, iv after 60 mins. In kind it is ADME, organism-based. Conditions: in vivo, 1 h. Put shortly: as §1
In series [27] the test system is Stomach. Put plainly: Biodistribution in ddY mouse stomach at 0.5 uCi, iv after 60 mins. In kind it is ADME, organism-based. Particulars: in vivo, 1 h. Put shortly:
as §1

In series [28] the test system is Kidney. As to the kind of experiment: Biodistribution in ddY mouse kidney at 0.5 uCi, iv after 10 mins. In kind it is ADME, organism-based. Particulars: in vivo. Put shortly: as §1
In series [29] the test system is Heart. Put plainly: Biodistribution in ddY mouse heart at 0.5 uCi, iv after 10 mins. In kind it is ADME, organism-based. Particulars: in vivo. Put shortly:
as §1

For series [30], the system named is Intestine. Put plainly: Biodistribution in ddY mouse intestine at 0.5 uCi, iv after 10 mins. In kind it is ADME, organism-based. Particulars: in vivo. Put shortly:
as §1

For series [31], the system named is Spleen. Put plainly: Biodistribution in ddY mouse spleen at 0.5 uCi, iv after 30 mins. In kind it is ADME, organism-based. Conditions: in vivo, 0.5 h. Put shortly:
as §1

Series [32] has as its system Blood. As to the kind of experiment: Biodistribution in ddY mouse blood at 0.5 uCi, iv after 60 mins. In kind it is ADME, organism-based. Conditions: in vivo, 1 h. In outline: as §1
For series [33], the system named is Pancreas. As to the kind of experiment: Biodistribution in ddY mouse pancreas at 0.5 uCi, iv after 10 mins. In kind it is ADME, organism-based. Particulars: in vivo. In outline: as §1
The subject of series [34] is Liver. As to the kind of experiment: Biodistribution in ddY mouse liver at 0.5 uCi, iv after 30 mins. In kind it is ADME, organism-based. Particulars: in vivo, 0.5 h. In outline:
as §1

For series [35], the system named is Blood. Put plainly: Biodistribution in ddY mouse blood at 0.5 uCi, iv after 2 mins. In kind it is ADME, organism-based. Particulars: in vivo. In outline:
as §1

The subject of series [36] is Blood. As to the kind of experiment: Biodistribution in ddY mouse blood at 0.5 uCi, iv after 10 mins. In kind it is ADME, organism-based. Conditions: in vivo. Put shortly: as §1
For series [37], the system named is Intestine. Put plainly: Biodistribution in ddY mouse intestine at 0.5 uCi, iv after 30 mins. In kind it is ADME, organism-based. Conditions: in vivo, 0.5 h. In outline:
as §1

With `Oc1ccc(-c2nc(-c3ccc(I)cc3)no2)cc1`, the Ki in [1] turned out to be 47.1 nM.
As for `Nc1ccc(-c2nc(-c3ccc(I)cc3)no2)cc1`, the affinity in series [1], expressed as Ki, was 14.2 nM.
In the case of `CN(C)c1ccc(-c2nc(-c3ccc(I)cc3)no2)cc1`, the affinity in series [1] corresponds to a Ki of 15.4 nM.
With `COc1ccc(-c2nc(-c3ccc([125I])cc3)no2)cc1`, the Drug uptake in the series with Kidney [2] came out at 3.85 % ID/g; in the series on Liver [3], 9.35 % ID/g; in the series on Spleen [4] it was 4.41 % ID/g; in the series on Heart [5], 1.35 % ID/g; with Liver [6], 11.92 % ID/g; in the series on Stomach [7], 0.62 % ID/organ. Moreover, the Drug uptake is 8.21 % ID/g in the series with Intestine [8]; 2.76 % ID/g with Brain [9]; 1.34 % ID/g in the series with Spleen [10]; 1.45 % ID/g with Pancreas [11]; 2.84 % ID/g in the series on Pancreas [12]; 2.82 % ID/g with Brain [13]. Besides, the Drug uptake in the series on Liver [14] came to 4.44 % ID/g; in the series on Stomach [15], 1.64 % ID/organ; with Brain [16], 2.06 % ID/g; in the series on Intestine [17], 1.7 % ID/g; in the series on Heart [18], 1.84 % ID/g; with Heart [19] it was 11.3 % ID/g. Moreover, the Drug uptake in the series on Pancreas [20] worked out at 4.55 % ID/g; in the series with Blood [21], 1.23 % ID/g; with Brain [22], 2.01 % ID/g; in the series on Kidney [23] it was 8.77 % ID/g; with Stomach [24], 2.46 % ID/organ; with Spleen [25], 3.62 % ID/g. Also, the Drug uptake with Kidney [26] turned out to be 2.95 % ID/g; in the series on Stomach [27], 3.16 % ID/organ; in the series on Kidney [28] it was 6.22 % ID/g; in the series on Heart [29], 4.44 % ID/g; with Intestine [30], 3.53 % ID/g; with Spleen [31], 2.13 % ID/g. In addition, the Drug uptake in the series on Blood [32] is 1.12 % ID/g; in the series on Pancreas [33] it was 4.94 % ID/g; with Liver [34], 6.13 % ID/g; in the series on Blood [35] it was 1.96 % ID/g; in the series on Blood [36], 1.63 % ID/g; in the series on Intestine [37], 6.62 % ID/g.
As for `CNc1ccc(-c2nc(-c3ccc([125I])cc3)no2)cc1`, the Drug uptake in the series with Kidney [2] was 3.39 % ID/g; in the series with Liver [3] it was 12.37 % ID/g; in the series on Spleen [4] it was 4.58 % ID/g; in the series with Heart [5], 1.27 % ID/g; with Liver [6], 14.62 % ID/g; with Stomach [7] it was 1.08 % ID/organ. The Drug uptake is recorded as 8.46 % ID/g with Intestine [8]; 1.98 % ID/g in the series on Brain [9]; 2.14 % ID/g with Spleen [10]; 1.88 % ID/g with Pancreas [11]; 3.06 % ID/g with Pancreas [12]; 2.56 % ID/g in the series with Brain [13]. Besides, the Drug uptake with Liver [14] is 7.3 % ID/g; in the series with Stomach [15], 2.32 % ID/organ; in the series on Brain [16] it was 1.44 % ID/g; in the series on Intestine [17], 1.36 % ID/g; in the series on Heart [18], 1.68 % ID/g; in the series with Heart [19] it was 9.51 % ID/g. Besides, the Drug uptake in the series on Pancreas [20] is 3.34 % ID/g; in the series on Blood [21], 1.52 % ID/g; in the series with Brain [22], 2.7 % ID/g; with Kidney [23], 9.53 % ID/g; in the series with Stomach [24], 4.89 % ID/organ; with Spleen [25] it was 4.7 % ID/g. Further, the Drug uptake with Kidney [26] came to 3.02 % ID/g; in the series on Stomach [27], 7.38 % ID/organ; in the series on Kidney [28], 5.3 % ID/g; in the series with Heart [29], 3.05 % ID/g; with Intestine [30] it was 2.83 % ID/g; with Spleen [31], 2.84 % ID/g. Moreover, the Drug uptake with Blood [32] is reported as 1.54 % ID/g; in the series on Pancreas [33], 3.91 % ID/g; in the series on Liver [34], 8.53 % ID/g; in the series on Blood [35] it was 3.54 % ID/g; with Blood [36] it was 1.84 % ID/g; in the series with Intestine [37], 5.67 % ID/g.
